According to ChEMBL document CHEMBL1154689, “Coordination chemistry based approach to lipophilic inhibitors of 1-deoxy-D-xylulose-5-phosphate reductoisomerase” (J Med Chem, 2009):
Values after ≈ are worked out from the molar mass of the structure shown.

Assays:
[1] = test system: Escherichia coli; assay: Inhibition of Escherichia coli M15 DXR at 100 uM
[2] = test system: Escherichia coli; assay: Antibacterial activity against Escherichia coli B/r after 24 hrs by NCCLS method; assay type: functional
How it was run: (§1)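 MIC taken as the lowest agent concentration preventing visible bacterial growth after 24 h incubation at 37 °C.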

[3] = test system: Pseudomonas aeruginosa; assay: Antibacterial activity against Pseudomonas aeruginosa H45006 after 24 hrs by NCCLS method; assay type: functional; conditions: H45006, 24 h; how it was run: as §1
[4] = test system: Bacillus anthracis; assay: Antibacterial activity against Bacillus anthracis Sterne after 24 hrs by NCCLS method; assay type: functional
[5] = test system: Micrococcus luteus; assay: Antibacterial activity against Micrococcus luteus WT after 24 hrs by NCCLS method; assay type: functional; how it was run: as §1
[6] = Inhibition of Escherichia coli M15 DXR
[7] = Cytotoxicity against human BEAS2B cells after 24 hrs by MTS assay; assay type: cell-based; conditions: BEAS-2B
[8] = Cytotoxicity against human WI38 cells after 24 hrs by MTS assay; assay type: cell-based; conditions: WI-38, 24 h

Compound	inhibition [1]	MIC [2]	MIC [3]	MIC [4]	MIC [5]	other results
O=C(O)CCc1ccc(O)c(O)c1	26.2%	–	–	–	–	–
CC1(C)S[C@@H]2[C@H](NC(=O)[C@H](N)c3ccccc3)C(=O)N2[C@H]1C(=O)O [AMPICILLIN]	–	5 µM (≈ 1.75 µg/mL)	500 µM (≈ 175 µg/mL)	0.1 µM (≈ 0.0349 µg/mL)	1 µM (≈ 0.349 µg/mL)	–
Oc1ccc(-c2ccccc2)cn1	–	–	–	–	–	IC50 [6]: 75 µM
O=c1n(O)ccn1Cc1ccccc1	19%	–	–	–	–	–
[O-][n+]1cccc(-c2ccccc2)c1	0%	–	–	–	–	–
O=CN(O)CCCP(=O)(O)O [FOSMIDOMYCIN]	–	10 µM (≈ 1.83 µg/mL)	20 µM (≈ 3.66 µg/mL)	100 µM (≈ 18.3 µg/mL)	> 1000 µM	IC50 [6]: 0.08 µM
O=c1cc(Cc2ccccc2)[nH]cc1O	0%	–	–	–	–	–
Oc1cnc(Cc2ccccc2)nc1O	30%	–	–	–	–	–
O=P(O)(O)CCc1ccc(O)c(O)c1	–	> 1000 µM	1000 µM (≈ 218 µg/mL)	1000 µM (≈ 218 µg/mL)	> 1000 µM	–
Oc1ccc(-c2ccccc2)cc1O	–	500 µM (≈ 93.1 µg/mL)	200 µM (≈ 37.2 µg/mL)	200 µM (≈ 37.2 µg/mL)	200 µM (≈ 37.2 µg/mL)	–
Nc1cc(-c2ccccc2)ccc1O	0%	–	–	–	–	–
NC[C@H]1O[C@H](O[C@H]2[C@H](O)[C@@H](O[C@H]3O[C@H](CO)[C@@H](O)[C@H](N)[C@H]3O)[C@H](N)C[C@@H]2N)[C@H](O)[C@@H](O)[C@@H]1O [KANAMYCIN]	–	10 µM (≈ 4.85 µg/mL)	200 µM (≈ 96.9 µg/mL)	5 µM (≈ 2.42 µg/mL)	20 µM (≈ 9.69 µg/mL)	–
Oc1ccc(Cc2ccccc2)cc1O	–	1000 µM (≈ 200 µg/mL)	200 µM (≈ 40 µg/mL)	200 µM (≈ 40 µg/mL)	200 µM (≈ 40 µg/mL)	IC50 [6]: 22.4 µM
O=C(Cc1ccccc1)NO	26%	–	–	–	–	–
O=C(O)c1cc(-c2ccccc2)ccc1O	0%	–	–	–	–	–
O=c1ccn(O)c(=O)n1Cc1ccccc1	0%	–	–	–	–	–
O=c1ccc(-c2ccccc2)cn1O [1-HYDROXY-5-PHENYLPYRIDIN-2(1H)-ONE]	–	100 µM (≈ 18.7 µg/mL)	50 µM (≈ 9.36 µg/mL)	20 µM (≈ 3.74 µg/mL)	100 µM (≈ 18.7 µg/mL)	IC50 [6]: 1.4 µM; IC50 [7]: > 300 µM; IC50 [8]: > 300 µM
O=c1cc(Cc2ccccc2)occ1O	0%	–	–	–	–	–
